Bioassay records from PubChem.
Rows were chosen to be rich in hits. Some 3.4% of all compounds tested hit in one or more screens of this group.
CHRM1 PAM – positive allosteric modulators of human M1 muscarinic receptor; P11229; CHO-K1 hM1, Fluo-8 calcium fluorescence, ACh EC20; 0% = ACh EC20, 100% = maximal ACh; activation, % at 3 µM; 360,000 compounds, 0.088% hits; AID 588819; in the data active = activation above about 19%, passing the limit was not always enough
Target sequence (P11229 whole entry, looked up): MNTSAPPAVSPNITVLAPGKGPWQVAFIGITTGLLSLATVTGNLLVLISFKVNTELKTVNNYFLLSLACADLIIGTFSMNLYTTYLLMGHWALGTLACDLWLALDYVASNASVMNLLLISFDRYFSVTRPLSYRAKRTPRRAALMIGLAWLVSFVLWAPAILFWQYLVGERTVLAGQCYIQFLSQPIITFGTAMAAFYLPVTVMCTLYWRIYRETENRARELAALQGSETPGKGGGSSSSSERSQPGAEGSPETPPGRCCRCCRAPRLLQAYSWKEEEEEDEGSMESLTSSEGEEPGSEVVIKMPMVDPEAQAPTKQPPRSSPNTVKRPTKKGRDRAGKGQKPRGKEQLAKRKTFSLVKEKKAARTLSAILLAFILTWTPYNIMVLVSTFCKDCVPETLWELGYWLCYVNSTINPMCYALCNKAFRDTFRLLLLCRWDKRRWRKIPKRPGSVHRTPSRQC
CHRM1 antagonist – antagonists of human M1 muscarinic receptor. CHO-K1 hM1, Fluo-8 calcium fluorescence, ACh EC80 antagonist. inhibition, % at 3 µM. 360,000 compounds, 1.3% hits. AID 588852;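 active = percent inhibition above its own plate's cutoff, namely the mean of that plate's compound wells plus 3 SD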;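 also: peak over basal fluorescence ratio during 140 s after agonist addition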
TAAR1 ag – agonists of human TAAR1; CHO RD-HGA16 TAAR1, Fluo-8 calcium fluorescence; vehicle wells 0%, saturating PEA agonist 100%; activation, % at 3 µM; AID 624467; 360,000 compounds, 0.99% hits;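 active = activation above the mean activation of all test compounds in the run plus 3 SD, cut at about 38% in these data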
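Test system: RD-HGA16 (CHO) cells co-expressing Gα16 and hTAAR1 | Doses: Single dose, 3 µM | Schedule: 17-24 h seeding, 75 min 37 °C dye, 30 min RT | Evaluation: % activation from peak over basal fluorescence ratio, DMSO-to-PEA scaled | Technique: Kinetic Fluo-8 calcium fluorescence | Benchmarks: Low control DMSO, high control PEA (EC100)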
CHRM1 agonist – human M1 muscarinic receptor agonism; P11229; CHO-K1 hM1, Fluo-8 calcium fluorescence, agonist mode; 0% DMSO, 100% acetylcholine EC100; activation, % at 3 µM; 360,000 compounds, 0.33% hits; AID 588814;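 active = activation above the run's mean compound activation plus 3 SD, cut at about 16% in these data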;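 also: peak over basal fluorescence ratio within a 140 s kinetic read after compound addition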
TAAR1 antagonist – human TAAR1 antagonism; Q96RJ0; CHO RD-HGA16 TAAR1, Fluo-8 calcium fluorescence, antagonist; inhibition, % at 3 µM; 360,000 compounds, 1.5% hits; AID 624466;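 active = inhibition above a per-plate cutoff, the mean inhibition of test compounds on that plate plus 3 SD, cut at about 49% in these data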
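Material: RD-HGA16 CHO cells with stable hTAAR1 and Gα16; Dosing: single nominal final test compound concentration of 3 µM; Schedule: seeding 17-24 h prior, 75-min 37 °C, 30-min RT dye loading; Detection: kinetic Fluo-8 calcium fluorescence measurement; Measure: % inhibition from peak post-agonist over basal fluorescence ratio; Benchmarks: vehicle and agonist controls.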
TAAR1 ag confirm – human TAAR1 agonism, confirmed; 2,400 compounds, 82% hits; activation, % at 3 µM; shares compounds with TAAR1 ag; CHO RD-HGA16 TAAR1, Fluo-8 calcium fluorescence; scaled: DMSO 0%, maximal phenethylamine 100%;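 active = activation above a cutoff set at the run's mean compound activation plus 3 SD, cut at about 39% in these data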
Ga16 ag counter – nonselective agonist in parental cells, TAAR1 agonist counter-screen. shares compounds with TAAR1 ag. CHO-Ga16 parental, Fluo-8 calcium fluorescence; normalized to maximal ATP response, DMSO zero. AID 651787. activation, % at 3 µM. 2,400 compounds, 50% hits;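 active = activation above the run cutoff, the mean activation over all tested wells plus 3 SD, cut at about 12% in these data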
TAAR1 desensitize – TAAR1 response desensitization, agonist counter-screen; 2,400 compounds, 46% hits; inhibition, % at 3 µM; CHO RD-HGA16 hTAAR1, Fluo-8 calcium, beta-PEA response inhibition; shares compounds with TAAR1 ag;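 active = inhibition above the run cutoff, the mean inhibition of all test compounds plus 3 SD, cut at about 49% in these data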;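 also: beta-PEA stimulus applied at its EC80; loss of beta-PEA calcium signal after compound pretreatment read as receptor desensitization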
Ga16 antag count – nonselective Ga16 antagonism, counter-screen; shares compounds with TAAR1 ag; CHO-Ga16 ATP-induced calcium, Fluo-8 fluorescence; inhibition, % at 3 µM; 2,400 compounds, 39% hits; AID 651952;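 active = inhibition above the plate's mean compound inhibition plus 3 SD, computed per plate, cut at about 22% in these data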
Each line names hits and unclear results; the compound was inactive in the other large screens (follow-up assays come after a bar, where shown).

CCCOc1ccc2oc(=O)c3c(c2c1)CCCN3C(=O)CN1CCc2ccccc2C1	TAAR1 ag 73 | TAAR1 ag confirm 54 | Ga16 ag counter inactive | TAAR1 desensitize inactive | Ga16 antag count inactive
Nc1[nH]c(C(=O)c2ccccc2)c(-c2cccc3ccccc23)c1C(=O)NC1CCCCC1	none (no result: CHRM1 PAM, CHRM1 antagonist, CHRM1 agonist)
O=C(Nc1ccncc1)Nc1cccc(F)c1	TAAR1 ag 92 | TAAR1 ag confirm 104 | Ga16 ag counter 12 | TAAR1 desensitize 84 | Ga16 antag count inactive
Nc1[nH]c(C(=O)c2ccccc2)c(-c2ccccc2C(F)(F)F)c1C(=O)NCCc1cccs1	TAAR1 ag 48 (no result: CHRM1 PAM, CHRM1 antagonist, CHRM1 agonist) | TAAR1 ag confirm inactive | Ga16 ag counter inactive | TAAR1 desensitize inactive | Ga16 antag count inactive
COC(=O)[C@]12C[C@H](CC(=O)NCC34CC5CC(CC(C5)C3)C4)C(=O)N(Cc3ccccc3)C1=C[C@H](C(C)(C)C)O[C@@H]2C	none (no result: CHRM1 PAM, CHRM1 antagonist, CHRM1 agonist)
Cc1ccccc1N(C(=O)c1ccccn1)C(C(=O)NCc1ccccc1)c1cccnc1 (stereo unspecified)	none
COc1cccc(C(=O)Nc2ccc(NC(=O)Cc3ccccc3)cc2)c1	TAAR1 ag 82 | TAAR1 ag confirm 102 | Ga16 ag counter 23 | TAAR1 desensitize 67 | Ga16 antag count inactive
CC(C)(C)N(CC(=O)NC1CCCCC1)C(=O)CS(=O)CC(=O)Nc1ccc(F)cc1 (stereo unspecified)	none
Nc1cnnc(N/N=C\c2ccccc2)c1Cl	TAAR1 ag 46 | TAAR1 ag confirm 69 | Ga16 ag counter inactive | TAAR1 desensitize inactive | Ga16 antag count inactive
CC(=O)c1ccc(NC(=S)NC(NC(=O)c2ccco2)C(Cl)(Cl)Cl)cc1 (stereo unspecified)	TAAR1 ag 96, CHRM1 agonist 17 | TAAR1 ag confirm 106 | Ga16 ag counter 29 | TAAR1 desensitize 80 | Ga16 antag count inactive
NC(=O)COc1c(-c2ccc(Br)o2)oc2ccccc2c1=O	none (no result: TAAR1 ag, TAAR1 antagonist)
COc1ccc(NS(=O)(=O)c2ccc(C(=O)N3CCC(C)CC3)cc2)cc1	TAAR1 ag 91, CHRM1 agonist 36 | TAAR1 ag confirm 76 | Ga16 ag counter 40 | TAAR1 desensitize inactive | Ga16 antag count 26
Cc1ccc(NC(=O)N2CCc3ccccc3C2)cc1	TAAR1 ag 68 | TAAR1 ag confirm 43 | Ga16 ag counter inactive | TAAR1 desensitize inactive | Ga16 antag count inactive
COc1cccc(C(=O)CC(=O)C(=O)Nc2cccc([N+](=O)[O-])c2C)c1	TAAR1 ag 60 | TAAR1 ag confirm 120 | Ga16 ag counter 75 | TAAR1 desensitize 77 | Ga16 antag count 41
COc1ccc(C(=O)CC(=O)C(=O)Nc2cccc([N+](=O)[O-])c2C)cc1	TAAR1 ag 71 | TAAR1 ag confirm 83 | Ga16 ag counter 62 | TAAR1 desensitize inactive | Ga16 antag count 23
Cc1cc(NS(=O)(=O)c2ccc(NC(=S)NC(=O)c3ccc(C(C)(C)C)cc3)cc2)no1	TAAR1 ag 45 | TAAR1 ag confirm inactive | Ga16 ag counter inactive | TAAR1 desensitize inactive | Ga16 antag count inactive
Cc1ccc(F)c(S(=O)(=O)NC(=O)C2(C)CCN2C(=O)CCC2CCCC2)c1 (stereo unspecified)	none
CCc1c(-c2ccc(OC)cc2)ncn1CCc1ccccc1OC	none (no result: CHRM1 PAM, CHRM1 antagonist, CHRM1 agonist)
COC(=O)c1c(C)oc(C)c1S(=O)(=O)N1CCOCC1	none
COc1ccc(C(=O)Cc2cc(OC)c(OC)cc2[N+](=O)[O-])cc1	none
CN(CCNC(=O)C1CCCN(c2ncnc3c2nc2n3CCCCC2)C1)Cc1ccccc1 (stereo unspecified)	none
CC(Cc1ccccc1)N/C=C1\CC(=O)NC1=O (stereo unspecified)	TAAR1 ag 74, TAAR1 antagonist 53 | TAAR1 ag confirm 72 | Ga16 ag counter inactive | TAAR1 desensitize inactive | Ga16 antag count inactive
O=C(COC(=O)c1ccc2ncsc2c1)NCc1ccccc1Cl	none
Cc1cc(Br)cn2c(Cc3ccsc3)c(C3CCCCC3)nc12	none (no result: TAAR1 ag, TAAR1 antagonist)
CCC(=O)N(CC)c1nc(-c2ccc(OC)cc2)cs1	TAAR1 ag 70, TAAR1 antagonist 70 | TAAR1 ag confirm 44 | Ga16 ag counter 44 | TAAR1 desensitize 58 | Ga16 antag count 46
CCOC(=O)c1c(NC(=O)c2ccco2)sc2c1CCCCC2	none
Cc1ccc(-c2nnc(N3CCN(C(=O)COc4cccc(C)c4)CC3)c3ccccc23)cc1	none
Cc1c(Cl)ccc2c1NC(=O)[C@]21N[C@@H](Cc2ccccc2)[C@H]2C(=O)N(c3ccc(F)cc3)C(=O)[C@H]21	TAAR1 ag 92, CHRM1 agonist 17 | TAAR1 ag confirm 103 | Ga16 ag counter 42 | TAAR1 desensitize 75 | Ga16 antag count 38
C[C@H]1[C@H](c2ccccc2)Oc2cccc(NCCc3ccccc3)c2S(=O)(=O)N1Cc1cccc(Cl)c1	TAAR1 ag 40 (no result: CHRM1 PAM, CHRM1 antagonist, CHRM1 agonist) | TAAR1 ag confirm 62 | Ga16 ag counter inactive | TAAR1 desensitize inactive | Ga16 antag count inactive
C[C@H]1CN(c2ccc(N3CCN(C(=O)OC(C)(C)C)C[C@@H]3C)cc2C#N)CCN1Cc1ccccc1	none (no result: CHRM1 PAM, CHRM1 antagonist, CHRM1 agonist)
COc1cccc(-c2nc(CS(=O)(=O)CC(=O)N3CCc4ccccc4C3)c(C)o2)c1	TAAR1 ag 67 | TAAR1 ag confirm 87 | Ga16 ag counter inactive | TAAR1 desensitize inactive | Ga16 antag count inactive
Cc1sc(NC(=O)C2CCCCC2C(=O)O)c(C(N)=O)c1-c1ccc(C(C)(C)C)cc1 (stereo unspecified)	TAAR1 ag 67 | TAAR1 ag confirm 43 | Ga16 ag counter 20 | TAAR1 desensitize inactive | Ga16 antag count inactive
Cc1noc(C)c1Cn1c(C)c(C(=O)NCc2ccc3c(c2)OCCO3)sc1=O	none
CCc1c(-c2ccc(Cl)cc2)ncn1CCc1ccccc1OC	none (no result: CHRM1 PAM, CHRM1 antagonist, CHRM1 agonist)
CCc1cc(=O)oc2cc(C)c(CN3CCCC(C)C3)c(O)c12 (stereo unspecified)	TAAR1 ag 51 | TAAR1 ag confirm 82 | Ga16 ag counter inactive | TAAR1 desensitize inactive | Ga16 antag count inactive
